Results on 97 compounds are retold here after PubChem BioAssay AID1046 (PCMD, 2008).

Structures are written as SMILES. About 560 (0.25%) of roughly 220,000 compounds were called active. The sample holds actives, similar compounds and a random draw of the others, so the mix is not that of the screen.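 Rule for the calls: active = inhibition at or above 40%; inactive = inhibition below 40%.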

This assay addresses Prothrombin (Homo sapiens) (UniProt P00734). The experiment in a line: blockers of thrombin peptide substrate cleavage – biochemical, 1536-well, fluorogenic AMC substrate, counter-screen for coagulation protease inhibitor project, primary screen (AID 1046).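 Note: 0% = enzyme with no compound and 100% = wells without enzyme.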 Conditions: alpha-thrombin, Boc-VPR-AMC fluorogenic substrate cleavage; at 5 µM; stronger effect = higher value. In a few lines: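 Assay system: human alpha-thrombin enzyme. Reagent: Boc-VPR-AMC substrate, 15 µM final. Compound dosing: one concentration per compound, 5 µM, with 0.2% DMSO. Incubation: room-temperature reaction. Technique: AMC fluorescence, 355/460 nm. Measure: % inhibition relative to enzyme controls and enzyme-free blanks.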
Background: A counterscreen serves to expose hits that act by an unwanted route or on another target.
With `COC(=O)c1cc2c(N)c(C(=O)c3ccc(Cl)cc3)sc2nc1C(OC)OC`, the inhibition is 3.67% (inactive).

In the case of `O=C(CSc1nc2ccccc2s1)Nc1ccc(C(=O)O)cc1`, the inhibition is -1.16% (inactive).

Take `CSc1nc(-c2ccco2)nn1C(=O)c1ccccc1Cl`: the inhibition was 0.04% (inactive).

On to `Cc1c(C(=O)O)nnn1-c1nonc1N`, for which the inhibition is 2.29% (inactive).

In the case of `CC1(C)Cc2cccc(OCC(=O)N3CCN(c4ccc([N+](=O)[O-])cc4)CC3)c2O1`, the inhibition is -1.43% (inactive).

In the case of `NS(=O)(=O)c1ccc(CCNC(=O)CCCn2c(SCC(=O)N3CCCC3)nc3ccsc3c2=O)cc1`, the inhibition was -6.72% (inactive).

Take `O=C(Cn1cnc([N+](=O)[O-])n1)NCCc1ccccc1`: the inhibition is -6.67% (inactive).

Regarding `COc1cccc(NC(=O)C2CCCN2C(=O)OCc2ccccc2)c1` (configuration not stated), the inhibition was -12.3% (inactive).

For `O=C(c1ccc(N2CCOCC2)c([N+](=O)[O-])c1)N1CCN(S(=O)(=O)c2cccs2)CC1`, the inhibition is -1.14% (inactive).

As for `CSCC[C@H](NC(=O)NC1CCCC1)C(=O)O`, the inhibition is -3.12% (inactive).

As to `Cc1ccc(NNC(=O)c2cccs2)cc1Cl`, the inhibition was 0.15% (inactive).

In the case of `CC(=O)C1=C(O)C(=O)N(c2cccnc2)C1c1ccc([N+](=O)[O-])cc1` (configuration not stated), the inhibition was 2.53% (inactive).

On to `O=C(Nc1ccccc1F)c1ccc(Cn2cc(Br)cn2)cc1`, for which the inhibition was 0.95% (inactive).

Consider `Cc1cc(C(=O)COc2ccccc2[N+](=O)[O-])c(C)n1-c1cccc(S(=O)(=O)N2CCOCC2)c1`, for which the inhibition is 5.89% (inactive).

As to `O=C(Nc1nnc(COc2ccccc2)s1)Nc1ccccc1F`, the inhibition was 1.51% (inactive).

Consider `COc1cc(NC(=O)c2ccc(CNc3c(N4CCCC4)c(=O)c3=O)cc2)cc(OC)c1OC`, for which the inhibition is 3.4% (inactive).

For `CCOC(=O)c1nnn2c3ccccc3c(=O)n(C)c12`, the inhibition is -5.13% (inactive).

In the case of `Cc1cccc(NC(=S)NC23CN4CN(CN(C4)C2)C3)c1`, the inhibition is 53.8% (active).

For the compound `CS(=O)(=O)n1nc(-c2ccco2)nc1N`, the inhibition was 1.66% (inactive).

In the case of `O=C1/C(=C\c2cccnc2)CN(Cc2ccccc2)C/C1=C\c1cccnc1`, the inhibition is 10.5% (inactive).

Regarding `O=C(NNC(=S)Nc1ccc(F)cc1)[C@H]1C[C@@H]1c1ccccc1`, the inhibition is -10.3% (inactive).

Turning to `CCc1nnc(NC(=O)CCC(=O)O)s1`, the inhibition is 8.11% (inactive).

As for `Cc1cc(CO)nn1-c1ccc([N+](=O)[O-])cc1`, the inhibition was -4.29% (inactive).

For `COc1ccc(C/C(C)=N/NC(=O)c2cc(C)oc2C)cc1`, the inhibition was 0.98% (inactive).

Take `CN1CCN(C(=O)C2C3C=CC(C3)C2C(=O)O)CC1` (configuration not stated): the inhibition was -0.84% (inactive).

On to `CCCC/C(C)=N/NC(=O)NC1CCCCC1`, for which the inhibition is -6.13% (inactive).

With `Cc1nc(SCC(=O)N2CCc3ccccc3C2)c2c(C)c(C)sc2n1`, the inhibition is 103% (active).

For the compound `CC1=C(C)CC(C(=O)NNC(=O)c2ccccc2O)C(C(=O)O)C1` (configuration not stated), the inhibition is -3.8% (inactive).

With `C/C(=N/NC(=O)c1ccc(NC(=O)c2ccc(F)cc2)cc1)c1ccccc1`, the inhibition was 3.8% (inactive).

As for `Cc1ccc(SC(C)C(=O)NCc2ccc(F)cc2)cc1` (configuration not stated), the inhibition is -10% (inactive).

For the compound `COC(=O)c1nc(NC(=O)c2ccccc2)n[nH]1`, the inhibition is 98.4% (active).

Turning to `CCC(C(=O)Nc1ccc(C(C)C)cc1)c1ccccc1` (configuration not stated), the inhibition was -7.56% (inactive).

On to `O=C(NC1CCN(Cc2ccccc2)CC1)c1cc(Br)c(Br)[nH]1`, for which the inhibition is 1.26% (inactive).

Regarding `Cc1cccc(NC(=S)Nc2ccc(Br)cc2)c1`, the inhibition was 3.41% (inactive).

In the case of `CC/C=C/C(=O)N1CC2(CC(c3cccc(NC(=O)CC)c3)=NO2)C[C@H]1C(N)=O` (some centres not stated), the inhibition is -2.66% (inactive).

Regarding `Cc1ccccc1CC1(CO)CCCN(C(=O)c2cc(-c3ccccc3)no2)C1` (configuration not stated), the inhibition is -8.1% (inactive).

Turning to `COc1ccc(CN2CCC(c3nc4ccc(Cl)cc4[nH]3)CC2)cc1`, the inhibition is 1.55% (inactive).

On to `O=C(Nc1nsc(-c2ccccc2)n1)c1ccncc1`, for which the inhibition is 3.88% (inactive).

Turning to `CCOC(=O)N/N=C1\CC(C)S(=O)(=O)c2ccc(Cl)cc21` (configuration not stated), the inhibition was 28.2% (inactive).

Turning to `Cc1nnc(N/N=C/c2cccs2)[nH]c1=O`, the inhibition is -0.86% (inactive).

`CCCN(CCC)c1c([N+](=O)[O-])c(=O)oc2ccccc12`: the inhibition was 0.93% (inactive).

Consider `CCN1CCN(C(=O)/C=C\C(=O)O)CC1`, for which the inhibition was -0.06% (inactive).

As to `Cc1nc(Cl)c2oc3ccccc3c2n1`, the inhibition is 104% (active).

`Cn1c(=O)c(=O)n(C)c2cc(S(=O)(=O)NCCN3CCN(c4ccccc4F)CC3)ccc21`: the inhibition was -4.5% (inactive).

Take `COc1ccc(S(=O)(=O)N2CCC(C(=O)OCC(=O)c3ccccc3)CC2)cc1[N+](=O)[O-]`: the inhibition is 0.56% (inactive).

As to `CC(=O)NNC(=O)c1csc(Cc2c(Cl)sc3ccc(Cl)cc23)n1`, the inhibition is -1.7% (inactive).

In the case of `CN(Cc1ccccn1)Cc1nc(-c2ccc(Cl)cc2)no1`, the inhibition was 57.7% (active).

For `CCn1cc(CNC(=O)c2cc([N+](=O)[O-])c(C)c([N+](=O)[O-])c2)cn1`, the inhibition was -0.78% (inactive).

Regarding `COCC(=O)Nc1cc(C(=O)OC)cc(C(=O)OC)c1`, the inhibition was 0.93% (inactive).

For `O=C(O)C(F)(F)C(NCc1ccccc1)c1ccccc1` (configuration not stated), the inhibition is 5.86% (inactive).

`Cc1ccc(C)n1NC(=O)c1ccc([N+](=O)[O-])cc1`: the inhibition is -0.02% (inactive).

Regarding `C/C(=C/C(=O)N1CCN(C)CC1)C(=O)O`, the inhibition is 103% (active).

Take `Cc1ccc(C(=O)Nc2sc(Cc3ccc4c(c3)OCO4)c(C)c2C(N)=O)cc1`: the inhibition was 2.74% (inactive).

With `CSc1c(SCc2ccccc2)cnn(Cc2ccccc2)c1=O`, the inhibition was 0.48% (inactive).

Regarding `O=C(Nc1ccccc1)Nc1nnc(COc2ccccc2F)s1`, the inhibition is -0.32% (inactive).

For `Cc1ccc(C)c(NC(=O)C2Cc3ccccc3CN2C(=O)OCc2ccccc2)c1` (configuration not stated), the inhibition was 104% (active).

In the case of `Cc1c([N+](=O)[O-])c(N)nn1C`, the inhibition was 5.35% (inactive).

As to `Cc1[nH]c2ccccc2c1-c1ccc(Cl)nn1`, the inhibition is 1.85% (inactive).

For `CCn1ncc(CNC(=O)C2(C)CC2(Br)Br)c1C` (configuration not stated), the inhibition was -5.28% (inactive).

`CC(C)N1C(=O)N(c2ccccc2)C(C)(O)CC1(C)C` (configuration not stated): the inhibition is -4.92% (inactive).

Turning to `O=C(CSc1nc2c(cnn2-c2ccc(F)cc2)c(=O)[nH]1)N1CCCCCC1`, the inhibition was 40.9% (active).

`CCOC(=O)CSc1nc(C)cc2c1C(=O)OC2`: the inhibition was -3.04% (inactive).

As for `O=C(NC(=S)Nc1cc(C(F)(F)F)ccc1N1CCOCC1)c1ccc(-c2cccc(Cl)c2)o1`, the inhibition was -10.3% (inactive).

In the case of `O=C(Nc1n[nH]c(C(F)(F)F)n1)c1cccs1`, the inhibition was 5% (inactive).

As for `COc1ccc(Cl)cc1CSc1ncn[nH]1`, the inhibition was -8.18% (inactive).

As for `CN(c1ccc(OCC(=O)OCC(=O)Nc2cccc([N+](=O)[O-])c2)cc1)S(=O)(=O)c1ccc(F)cc1`, the inhibition was 2.69% (inactive).

For `CN(C)c1cc(-c2ccc(F)cc2)oc(=O)c1Cl`, the inhibition was -0.75% (inactive).

For `CC1COc2ccccc2N1S(=O)(=O)c1ccccc1` (configuration not stated), the inhibition is 4.45% (inactive).

As for `Cc1ccc(S(=O)(=O)/N=C(/NC(=S)Nc2c(C)n(C)n(-c3ccccc3)c2=O)c2ccccc2)cc1`, the inhibition was 3.47% (inactive).

With `Nc1nc(NCCCN2CCOCC2)nc(Nc2ccccc2)c1[N+](=O)[O-]`, the inhibition is -6.41% (inactive).

In the case of `CCN(CC)C(=O)CC1(c2ccccc2OC)CCOC(C(C)C)C1` (configuration not stated), the inhibition was -1.89% (inactive).

Turning to `CCn1c(-c2cccnc2Cl)nc2cc(C)c(C)cc21`, the inhibition is 0.78% (inactive).

Take `CCC(C)[C@@H](C(=O)N1CCNCC1)n1cc(CCCCN)nn1` (some centres not stated): the inhibition was -2.39% (inactive).

As for `CCSc1nc(C)nc2c1oc1ccccc12`, the inhibition is 4.11% (inactive).

For `CCOc1nc(NCCN2CCOCC2)nc(Nc2ccc(C)cc2)n1`, the inhibition was 63.7% (active).

Turning to `CC1CN(S(=O)(=O)c2ccc(C(=O)NN3CCN(C)CC3)cc2)CC(C)O1` (configuration not stated), the inhibition was -9.4% (inactive).

In the case of `CC(=O)NCCC(=O)Nc1nc(C)c(Cc2ccc3c(c2)OCO3)s1`, the inhibition was -4.26% (inactive).

For `N#Cc1c(C(F)(F)F)cc(-c2cccs2)nc1N1CCCCC1`, the inhibition is -5.35% (inactive).

Consider `Cc1nc(SCc2ccc(F)cc2)c([N+](=O)[O-])[nH]1`, for which the inhibition is -2.86% (inactive).

On to `ClC1(Cl)CC1CSc1ncn[nH]1` (configuration not stated), for which the inhibition is 102% (active).

As for `OC1CSc2nc3ccccc3n2C1` (configuration not stated), the inhibition is 0.85% (inactive).

Turning to `O=C(NCC1CCCO1)c1cc(-c2ccccc2)nc2ccccc12` (configuration not stated), the inhibition is 3.52% (inactive).

For `CCOC(=O)C1(C)NC(c2ccco2)C2C(=O)N(c3ccccc3)C(=O)C21` (configuration not stated), the inhibition is -2.99% (inactive).

`COCC1CCCN(Cc2cn[nH]c2-c2cc3ccccc3o2)C1` (configuration not stated): the inhibition is -10.5% (inactive).

Take `CC(C)(C)NC(=O)c1cccc(NC(=O)Cc2ccc(Br)cc2)c1`: the inhibition is -6.49% (inactive).

For the compound `C=CCC(Nc1ccccc1)c1cccc(OC)c1OC` (configuration not stated), the inhibition is -13% (inactive).

In the case of `Cn1sc(NC(=O)c2ccccc2)nc1=O`, the inhibition is 3.97% (inactive).

Regarding `COc1ccccc1C(=O)n1nc(-c2ccccc2)nc1N`, the inhibition is 19.2% (inactive).

Take `COc1ccc(-c2nn(C)c(=O)c3ccccc23)cc1CNC(=O)C1CCCCC1`: the inhibition is 70.8% (active).

Take `CCCC(=O)n1nc(-c2ccccc2)nc1N`: the inhibition was 27.1% (inactive).

As for `CC1CC(=O)Nc2ccccc2N1S(=O)(=O)c1cccs1` (configuration not stated), the inhibition was -3.5% (inactive).

As to `CCOC(=O)C1CCN(c2c(Nc3cc(C)cc(C)c3)c(=O)c2=O)CC1`, the inhibition was -1.29% (inactive).

`CC1=NCCN1S(=O)(=O)c1cccc([N+](=O)[O-])c1`: the inhibition was 2.02% (inactive).

On to `Cc1ccc(SCc2c(C(=O)N/N=C/C3CC=CCC3)nnn2-c2nonc2N)cc1` (configuration not stated), for which the inhibition was -0.65% (inactive).

Take `CCCN(CCC)S(=O)(=O)c1ccc(C(=O)NNC(=O)c2cc(OC)c(OC)c(OC)c2)cc1`: the inhibition is 2.82% (inactive).

On to `Cn1cc(CN2CCCCC2c2ccccn2)c(-c2ccc3c(c2)OCCO3)n1` (configuration not stated), for which the inhibition was -14.8% (inactive).

Take `COC(=O)c1nc(NC(=O)c2ccc(C(C)(C)C)cc2)n[nH]1`: the inhibition is 58.9% (active).

One may read the inhibition as the change of the read-out against control, counted positive when it falls.
